In ChEMBL document CHEMBL2380254, “Optimization of tocotrienols as antiproliferative and antimigratory leads” (Eur J Med Chem, 2013):

Assays:
Assay type in all cases: functional
NCI-H522 = assay: Growth inhibition of human NCI-H522 cells after 48 hrs by sulforhodamine B assay; conditions: NCI-H522, 48 h
In short: (§1)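 NCI-60 panel cells grown in RPMI 1640 with 5% FBS and 2 mM L-glutamine, seeded at 5000–40,000 cells/well and preincubated 24 h. Five 10-fold dilutions (0.001–100 µM) from DMSO stocks were added for 48 h at 37 °C. Adherent cells were fixed with cold TCA (10% final) for 60 min at 4 °C, stained with 0.4% SRB, and read at 515 nm. GI50 was set where 100×(T−T0)/(C−T0)=50.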

A549 = assay: Growth inhibition of human A549/ATCC cells assessed as cell growth at 10 uM after 48 hrs by sulforhodamine B assay; conditions: A549, 48 h, read-out: Activity
In short: (§2)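 NCI-60 single-dose screen at 10 µM: cells in RPMI 1640 with 5% FBS, preincubated 24 h, then exposed 48 h at 37 °C. TCA fixation (16% final for suspension cells), SRB staining, absorbance 515 nm. Percent growth relative to time-zero and untreated control plates; negative values indicate cell kill.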

HCT-116 [1] = assay: Growth inhibition of human HCT116 cells assessed as cell growth at 10 uM after 48 hrs by sulforhodamine B assay; conditions: HCT-116, 48 h, read-out: Activity; in short: as §2
COLO 205 = assay: Growth inhibition of human COLO205 cells assessed as cell growth at 10 uM after 48 hrs by sulforhodamine B assay; conditions: COLO 205, 48 h, read-out: Activity; in short: as §2
SK-OV-3 [2] = assay: Growth inhibition of human SKOV3 cells assessed as cell growth at 10 uM after 48 hrs by sulforhodamine B assay; conditions: SK-OV-3, 48 h, read-out: Activity
In short: (§3)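 Single-dose NCI-60 test at 10 µM. Cells were grown in RPMI 1640 with 5% FBS and 2 mM L-glutamine, preincubated 24 h, with T0 plates TCA-fixed. Exposure was 48 h at 37 °C, 5% CO2. Cells were fixed with cold TCA (final 10%, 4 °C, 60 min), stained with SRB and read at 515 nm. Percent growth was taken relative to T0 and untreated control; negative values denote cell kill.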

SR = assay: Growth inhibition of human SR cells assessed as cell growth at 10 uM after 48 hrs by sulforhodamine B assay; conditions: read-out: Activity
In short: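 Suspension line in RPMI 1640 with 5% FBS, single 10 µM dose for 48 h. Settled cells were fixed with TCA (final 16%), then SRB-stained and read at 515 nm. Percent growth was taken versus T0 and control; negative values denote cytotoxicity.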

OVCAR-3 = assay: Growth inhibition of human OVCAR3 cells assessed as cell growth at 10 uM after 48 hrs by sulforhodamine B assay; conditions: OVCAR-3, 48 h, read-out: Activity
In short: (§4)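 Single-dose NCI-60 screen: adherent cells in RPMI 1640 with 5% FBS were exposed to 10 µM for 48 h at 37 °C after a 24 h preincubation. They were fixed in situ with cold TCA (10% final), stained with 0.4% SRB in 1% acetic acid, solubilized in 10 mM Tris base, and read at 515 nm. Percent growth was taken relative to time-zero and control plates.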

MDA-MB-435 [3] = assay: Growth inhibition of human MDA-MB-435 cells after 48 hrs by sulforhodamine B assay; conditions: MDA-MB-435, 48 h; in short: as §1
TK-10 = assay: Growth inhibition of human TK10 cells after 48 hrs by sulforhodamine B assay; conditions: TK-10, 48 h
In short: (§5)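 NCI-60 five-dose screen. Cells were grown in RPMI 1640 with 5% FBS and 2 mM L-glutamine, plated at 5000–40,000 cells/well and incubated 24 h before dosing, with T0 plates TCA-fixed. DMSO stocks were diluted to doses of […] and exposed 48 h at 37 °C, 5% CO2. Cells were fixed with cold TCA (final 10%, 60 min, 4 °C), stained with 0.4% SRB in 1% acetic acid for 10 min, solubilized in 10 mM trizma base and read at 515 nm. GI50 is where 100×(T−T0)/(C−T0)=50.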

SF-539 [4] = assay: Growth inhibition of human SF539 cells after 48 hrs by sulforhodamine B assay; conditions: SF-539, 48 h; in short: as §1
SF-539 [5] = assay: Growth inhibition of human SF539 cells assessed as cell growth at 10 uM after 48 hrs by sulforhodamine B assay; conditions: SF-539, 48 h, read-out: Activity; in short: as §4
ACHN = assay: Growth inhibition of human ACHN cells assessed as cell growth at 10 uM after 48 hrs by sulforhodamine B assay; conditions: read-out: Activity; in short: as §2
SNB-19 = assay: Growth inhibition of human SNB19 cells assessed as cell growth at 10 uM after 48 hrs by sulforhodamine B assay; conditions: SNB-19, 48 h, read-out: Activity; in short: as §3
UO-31 = assay: Growth inhibition of human UO31 cells assessed as cell growth at 10 uM after 48 hrs by sulforhodamine B assay; conditions: UO-31, 48 h, read-out: Activity; in short: as §3
MDA-MB-435 [6] = assay: Growth inhibition of human MDA-MB-435 cells assessed as cell growth at 10 uM after 48 hrs by sulforhodamine B assay; conditions: MDA-MB-435, 48 h, read-out: Activity; in short: as §4
HCT-116 [7] = assay: Growth inhibition of human HCT116 cells after 48 hrs by sulforhodamine B assay; conditions: HCT-116, 48 h
In short: (§6)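 NCI-60 screen: cells in RPMI 1640 with 5% FBS and 2 mM glutamine, 5000–40,000 cells/well, preincubated 24 h. Five concentrations (10-fold dilutions; 100 to 0.001 µM) applied for 48 h at 37 °C. TCA fixation, SRB stain, absorbance at 515 nm. Time-zero plates included; GI50 where 100×(T−T0)/(C−T0)=50.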

786-0 [8] = assay: Growth inhibition of human 786-0 cells after 48 hrs by sulforhodamine B assay; conditions: 786-0, 48 h; in short: as §6
HL-60(TB) = assay: Growth inhibition of human HL-60(TB) cells after 48 hrs by sulforhodamine B assay; conditions: HL-60, 48 h
In short: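 HL-60(TB) cells (suspension) grown in RPMI 1640 with 5% FBS and 2 mM L-glutamine. They were plated and preincubated for 24 h, with T0 plates fixed at that point. Drug was given at five 10-fold dilutions for 48 h at 37 °C. Settled cells were fixed with TCA (16% final), stained with 0.4% SRB in 1% acetic acid and read at 515 nm. GI50 was taken where 100×(T−T0)/(C−T0)=50.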

786-0 [9] = assay: Growth inhibition of human 786-0 cells assessed as cell growth at 10 uM after 48 hrs by sulforhodamine B assay; conditions: 786-0, 48 h, read-out: Activity; in short: as §2
HT-29 = assay: Growth inhibition of human HT-29 cells after 48 hrs by sulforhodamine B assay; conditions: HT-29, 48 h; in short: as §6
NCI-H460 = assay: Growth inhibition of human NCI-H460 cells assessed as cell growth at 10 uM after 48 hrs by sulforhodamine B assay; conditions: NCI-H460, 48 h, read-out: Activity; in short: as §4
SK-OV-3 [10] = assay: Growth inhibition of human SKOV3 cells after 48 hrs by sulforhodamine B assay; conditions: SK-OV-3, 48 h; in short: as §5

Structure (SMILES) | GI50 (NCI-H522) [µM] | growth at 10 µM (A549) [%] | growth at 10 µM (HCT-116 [1]) [%] | growth at 10 µM (COLO 205) [%] | growth at 10 µM (SK-OV-3 [2]) [%] | growth at 10 µM (SR) [%] | growth at 10 µM (OVCAR-3) [%] | GI50 (MDA-MB-435 [3]) [µM] | GI50 (TK-10) [µM] | GI50 (SF-539 [4]) [µM] | growth at 10 µM (SF-539 [5]) [%] | growth at 10 µM (ACHN) [%] | growth at 10 µM (SNB-19) [%] | growth at 10 µM (UO-31) [%] | growth at 10 µM (MDA-MB-435 [6]) [%] | GI50 (HCT-116 [7]) [µM] | GI50 (786-0 [8]) [µM] | GI50 (HL-60(TB)) [µM] | growth at 10 µM (786-0 [9]) [%] | GI50 (HT-29) [µM] | further results
CC(C)=CCC/C(C)=C/CC/C(C)=C/CC[C@]1(C)CCc2c3c(cc(C)c2O1)OCN(CCCCCCCCO)C3 | 3.75 | -85.3 | -100 | -94.5 | -56.9 | -53.3 | -85.4 | 1.16 | 4.64 | 1.28 | -94.4 | -97.6 | -74.6 | -91.5 | -76.2 | 0.597 | 2.71 | 1.03 | -95.3 | 0.703 | growth at 10 µM (NCI-H460): 0.55%; GI50 (SK-OV-3 [10]): 2.24 µM
CC(C)=CCC/C(C)=C/CC/C(C)=C/CC[C@]1(C)CCc2c3c(cc(C)c2O1)OCN(C1CCN(Cc2ccccc2)CC1)C3 | 1.81 | 49.6 | -81.9 | -36.5 | 109 | -35 | -47.9 | 1.2 | 1.71 | 1.83 | 80.6 | 83.2 | 68.2 | 57.8 | 3.07 | 0.576 | 1.52 | 0.349 | 24.1 | 1.84 | growth at 10 µM (NCI-H460): -78.7%; GI50 (SK-OV-3 [10]): 1.93 µM
CC(C)=CCC/C(C)=C/CC/C(C)=C/CC[C@]1(C)CCc2c3c(c(C)c(C)c2O1)OCN(CCCCCO)C3 | 7.08 | 80.3 | 36.1 | 68.7 | 101 | -44.4 | 65.2 | 5.8 | 5.98 | 6.26 | 106 | 101 | 86.5 | 64.6 | 35.5 | 5.25 | 6.47 | 6.26 | 90.2 | 3.74 | growth at 10 µM (NCI-H460): -49.6%; GI50 (SK-OV-3 [10]): 6.85 µM
CC(C)=CCC/C(C)=C/CC/C(C)=C/CC[C@]1(C)CCc2c3c(c(C)c(C)c2O1)OCN(CCCCCCCCO)C3 | 2.91 | 20.2 | -92.9 | 14.9 | 52.9 | -37.8 | 31.7 | 3.2 | 3.41 | 3.29 | 72.6 | 79.6 | 73.6 | 27.9 | -21.4 | 2.95 | 2.72 | 3.44 | 59.8 | 3.26 | growth at 10 µM (NCI-H460): 9.26%; GI50 (SK-OV-3 [10]): 2.63 µM
CC(C)=CCC/C(C)=C/CC/C(C)=C/CC[C@]1(C)CCc2c3c(c(C)c(C)c2O1)OCN(CCCCO)C3 | > 10 | 70 | -72.3 | -16 | 76.9 | -11.1 | 79.9 | 4.68 | > 10 | > 10 | 69.6 | 78.8 | 71.3 | 50.7 | 53.9 | 2 | > 10 | 3.86 | 72.8 | 2.87 | growth at 10 µM (NCI-H460): 4.31%; GI50 (SK-OV-3 [10]): 5.41 µM
